According to ChEMBL document CHEMBL1148105, “Bioactive metabolites from a marine-derived strain of the fungus Emericella variecolor” (2002):
Activity calls are given as the source filed them. The rule behind the calls is not given here.

What was measured:
Escherichia coli = experiment: Antimicrobial activity against Escherichia coli at 100 ug/ml; type: functional, organism-based
Candida albicans = experiment: Antimicrobial activity against Candida albicans at 100 ug/ml; type: functional, organism-based
HCT-116 = experiment: Growth inhibition of human HCT116 cells; type: functional
Summary of the method: (§1)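 Tested in the NCI 60-cell-line screen using the standard NCI protocol, with concentrations up to 10^-4 M. Growth inhibition is reported as GI50 (M), taken from the NCI mean graphs.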

T47D = experiment: Growth inhibition of human T47D cells; type: functional
Summary of the method: (§2)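 Run in the NCI 60-cell-line screen under the standard NCI protocol. Cells were tested at concentrations up to 10^-4 M. Potency was expressed as GI50 (M), taken from the NCI mean-graph data.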

SK-MEL-28 = experiment: Growth inhibition of human SK-MEL-28 cells; type: functional; summary of the method: as §2
SF-268 = experiment: Growth inhibition of human SF268 cells; type: functional; summary of the method: as §2
UACC-62 = experiment: Growth inhibition of human UACC62 cells; type: functional; summary of the method: as §2
MDA-N = experiment: Growth inhibition of human MDA-N cells; type: functional; summary of the method: as §1
SR = experiment: Growth inhibition of human SR cells; type: functional; summary of the method: as §2
KM12 = experiment: Growth inhibition of human KM12 cells; type: functional; summary of the method: as §1
EKVX = experiment: Growth inhibition of human EKVX cells; type: functional; summary of the method: as §1
Proteus sp. = experiment: Antimicrobial activity against Proteus sp. at 100 ug/ml; type: functional, organism-based
OVCAR-4 = experiment: Growth inhibition of human OVCAR4 cells; type: functional; summary of the method: as §1
M14 = experiment: Growth inhibition of human M14 cells; type: functional; summary of the method: as §1
DU-145 = experiment: Growth inhibition of human DU145 cells; type: functional; summary of the method: as §1
CAKI-1 = experiment: Growth inhibition of human Caki1 cells; type: functional; summary of the method: as §1
SN12C = experiment: Growth inhibition of human SN12C cells; type: functional; summary of the method: as §2
SNB-19 = experiment: Growth inhibition of human SNB19 cells; type: functional; summary of the method: as §2
Bacillus subtilis = experiment: Antimicrobial activity against Bacillus subtilis at 100 ug/ml; type: functional, organism-based
TK-10 = experiment: Growth inhibition of human TK10 cells; type: functional; summary of the method: as §2
OVCAR-8 = experiment: Growth inhibition of human OVCAR8 cells; type: functional; summary of the method: as §1
OVCAR-3 = experiment: Growth inhibition of human OVCAR-3 cells; type: functional; summary of the method: as §1
Enterococcus faecalis = experiment: Antimicrobial activity against Enterococcus faecalis at 100 ug/ml; type: functional, organism-based
SK-MEL-2 = experiment: Growth inhibition of human SK-MEL-2 cells; type: functional; summary of the method: as §2
UACC-257 = experiment: Growth inhibition of human UACC257 cells; type: functional; summary of the method: as §2
Malme-3M = experiment: Growth inhibition of human MALME-3M cells; type: functional; summary of the method: as §1
LOX IMVI = experiment: Growth inhibition of human LOXIMVI cells; type: functional; summary of the method: as §1
ACHN = experiment: Growth inhibition of human ACHN cells; type: functional; summary of the method: as §1
SK-OV-3 = experiment: Growth inhibition of human SKOV3 cells; type: functional; summary of the method: as §2
NCI/ADR-RES = experiment: Growth inhibition of human NCI/ADR-RES cells; type: functional; summary of the method: as §1
IGROV-1 = experiment: Growth inhibition of human IGROV1 cells; type: functional; summary of the method: as §1
HCT-15 = experiment: Growth inhibition of human HCT15 cells; type: functional; summary of the method: as §1
Staphylococcus aureus = experiment: Antimicrobial activity against Staphylococcus aureus at 100 ug/ml; type: functional, organism-based
NCI-H23 = experiment: Growth inhibition of human NCI-H23 cells; type: functional; summary of the method: as §1
[1] = Growth inhibition of human RPMI8266 cells; type: functional; summary of the method: as §2
[2] = read-out: pLC50 (the source's name) (converted)

SMILES: COc1cccc(/C=C/[C@H]2O[C@@H](C)[C@H](O)[C@@H]2O)c1CO [VARITRIOL]
- Activity (Escherichia coli): inactive
- Activity (Candida albicans): inactive
- GI50 (HCT-116): > 100 µM
- CC50 (HCT-116; [2]): > 100 µM
- TGI (HCT-116; read-out: pTGI): > 100 µM
- GI50 (T47D): 0.209 µM
- CC50 (T47D; [2]): > 100 µM
- TGI (T47D; read-out: pTGI (converted)): 1.05 µM
- GI50 (SK-MEL-28): > 100 µM
- CC50 (SK-MEL-28; [2]): > 100 µM
- TGI (SK-MEL-28; read-out: pTGI): > 100 µM
- GI50 (SF-268): > 100 µM
- CC50 (SF-268; [2]): > 100 µM
- TGI (SF-268; read-out: pTGI): > 100 µM
- GI50 (UACC-62): > 100 µM
- CC50 (UACC-62; [2]): > 100 µM
- TGI (UACC-62; read-out: pTGI): > 100 µM
- GI50 (MDA-N): > 100 µM
- CC50 (MDA-N; [2]): > 100 µM
- TGI (MDA-N; read-out: pTGI): > 100 µM
- GI50 (SR): > 100 µM
- CC50 (SR; [2]): > 100 µM
- TGI (SR; read-out: pTGI): > 100 µM
- GI50 (KM12): > 100 µM
- CC50 (KM12; [2]): > 100 µM
- TGI (KM12; read-out: pTGI): > 100 µM
- GI50 (EKVX): > 100 µM
- CC50 (EKVX; [2]): > 100 µM
- TGI (EKVX; read-out: pTGI): > 100 µM
- Activity (Proteus sp.): inactive
- GI50 (OVCAR-4): > 100 µM
- CC50 (OVCAR-4; [2]): > 100 µM
- TGI (OVCAR-4; read-out: pTGI): > 100 µM
- GI50 (M14): > 100 µM
- CC50 (M14; [2]): > 100 µM
- TGI (M14; read-out: pTGI): > 100 µM
- GI50 (DU-145): 1.1 µM
- CC50 (DU-145; [2]): > 100 µM
- TGI (DU-145; read-out: pTGI (converted)): 2.4 µM
- GI50 (CAKI-1): > 100 µM
- CC50 (CAKI-1; [2]): > 100 µM
- TGI (CAKI-1; read-out: pTGI): > 100 µM
- GI50 (SN12C): > 100 µM
- CC50 (SN12C; [2]): > 100 µM
- TGI (SN12C; read-out: pTGI): > 100 µM
- GI50 (SNB-19): 91.2 µM
- CC50 (SNB-19; [2]): > 100 µM
- TGI (SNB-19; read-out: pTGI): > 100 µM
- Activity (Bacillus subtilis): inactive
- GI50 (TK-10): > 100 µM
- CC50 (TK-10; [2]): > 100 µM
- TGI (TK-10; read-out: pTGI): > 100 µM
- GI50 (OVCAR-8): > 100 µM
- CC50 (OVCAR-8; [2]): > 100 µM
- TGI (OVCAR-8; read-out: pTGI): > 100 µM
- GI50 (OVCAR-3): > 100 µM
- CC50 (OVCAR-3; [2]): > 100 µM
- TGI (OVCAR-3; read-out: pTGI): > 100 µM
- Activity (Enterococcus faecalis): inactive
- GI50 (SK-MEL-2): > 100 µM
- CC50 (SK-MEL-2; [2]): > 100 µM
- TGI (SK-MEL-2; read-out: pTGI): > 100 µM
- GI50 (UACC-257): > 100 µM
- CC50 (UACC-257; [2]): > 100 µM
- TGI (UACC-257; read-out: pTGI): > 100 µM
- GI50 (Malme-3M): > 100 µM
- CC50 (Malme-3M; [2]): > 100 µM
- TGI (Malme-3M; read-out: pTGI): > 100 µM
- GI50 (LOX IMVI): > 100 µM
- CC50 (LOX IMVI; [2]): > 100 µM
- TGI (LOX IMVI; read-out: pTGI): > 100 µM
- GI50 (ACHN): > 100 µM
- CC50 (ACHN; [2]): > 100 µM
- TGI (ACHN; read-out: pTGI): > 100 µM
- GI50 (SK-OV-3): > 100 µM
- CC50 (SK-OV-3; [2]): > 100 µM
- TGI (SK-OV-3; read-out: pTGI): > 100 µM
- GI50 (NCI/ADR-RES): > 100 µM
- CC50 (NCI/ADR-RES; [2]): > 100 µM
- TGI (NCI/ADR-RES; read-out: pTGI): > 100 µM
- GI50 (IGROV-1): > 100 µM
- CC50 (IGROV-1; [2]): > 100 µM
- TGI (IGROV-1; read-out: pTGI): > 100 µM
- GI50 (HCT-15): > 100 µM
- CC50 (HCT-15; [2]): > 100 µM
- TGI (HCT-15; read-out: pTGI): > 100 µM
- Activity (Staphylococcus aureus): inactive
- GI50 (NCI-H23): > 100 µM
- CC50 (NCI-H23; [2]): > 100 µM
- TGI (NCI-H23; read-out: pTGI): > 100 µM
- GI50 [1]: > 100 µM
- CC50 [1, 2]: > 100 µM
